Results as given in ChEMBL document CHEMBL3526067, “Metabolism of bis(4-fluorobenzyl)trisulfide and its formation of hemoglobin adduct in rat erythrocytes” (Drug Metab Dispos, 2013).
One block for each molecule: values may come before it.

Columns and labels:
Blood [1] = experiment: Retention time in Sprague-Dawley rat whole blood treated with 50 uM Bis(4-fluorobenzyl)trisulfide after 15 mins by HPLC analysis; assay type: ADME, tissue-based; conditions: 0.25 h
Blood [2] = experiment: Drug level in Sprague-Dawley rat whole blood treated with BFBTS at 50 uM after 15 mins by HPLC analysis; assay type: ADME, tissue-based; conditions: 0.25 h
Blood [3] = experiment: Drug level in Sprague-Dawley rat whole blood treated with BFBTS at 50 uM by GC/MS analysis; assay type: ADME, tissue-based
[4] = Drug level in phosphate buffered saline treated with BFBTS at 5 uM by HPLC analysis in presence of GSH; assay type: physicochemical; conditions: buffer
[5] = Drug metabolism in phosphate buffered saline treated with BFBTS at 5 uM by HPLC analysis in presence of cysteine; assay type: physicochemical; conditions: buffer
[6] = Drug metabolism in phosphate buffered saline treated with BFBTS at 5 uM by HPLC analysis in presence of N-acetyl cysteine; assay type: physicochemical; conditions: buffer
[7] = Drug metabolism in phosphate buffered saline treated with BFBTS at 5 uM by HPLC analysis in presence of coenzyme A; assay type: physicochemical; conditions: buffer
[8] = Drug metabolism in Sprague-Dawley rat RBC assessed as BFBDS metabolite formation by HPLC analysis; assay type: ADME, cell-based; conditions: erythrocyte
How it was run: (§1)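 BFBTS (final 50 μM) incubated at 37°C with rat RBCs diluted with an equal volume of PBS, for 5, 10, 15, 30, 45 and 60 min. For M2 (p-FBM) and M3 (p-FBA), two volumes of acetonitrile added before HPLC. BFBTS and M1 were extracted by a cited method.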

[9] = Drug metabolism in Sprague-Dawley rat RBC assessed as p-FBA metabolite formation by HPLC analysis; assay type: ADME, cell-based; conditions: erythrocyte; how it was run: as §1
[10] = Drug metabolism in Sprague-Dawley rat RBC assessed as BFBTS formation by HPLC analysis; assay type: ADME, cell-based; conditions: erythrocyte; how it was run: as §1
[11] = Drug level in Sprague-Dawley rat RBC treated with BFBTS by HPLC analysis; assay type: ADME, cell-based; conditions: erythrocyte
How it was run: (§2)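 Male Sprague-Dawley rat RBCs (200–220 g rats), washed three times with PBS pH 7.4 and resuspended in PBS, incubated separately with each metabolite. Metabolites confirmed against authentic standards.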

[12] = Drug level in Sprague-Dawley rat RBC treated with BFBDS by HPLC analysis; assay type: ADME, cell-based; conditions: erythrocyte; how it was run: as §2
[13] = Drug level in Sprague-Dawley rat RBC treated with p-FBA by HPLC analysis; assay type: ADME, cell-based; conditions: erythrocyte
Blood [14] = experiment: Drug level in Sprague-Dawley rat whole blood treated with BFBTS by HPLC analysis; assay type: ADME, tissue-based
Blood [15] = experiment: Drug metabolism in Sprague-Dawley rat whole blood assessed as BFBDS metabolite formation at 50 uM by GC/MS analysis; assay type: ADME, tissue-based
Blood [16] = experiment: Drug metabolism in Sprague-Dawley rat whole blood assessed as p-FBM metabolite formation at 50 uM by GC/MS analysis; assay type: ADME, tissue-based
[17] = Drug metabolism in phosphate buffered saline assessed as p-FBM metabolite formation at 5 uM by HPLC analysis in presence of GSH; assay type: physicochemical; conditions: buffer
[18] = Drug metabolism in phosphate buffered saline assessed as p-FBM metabolite formation at 5 uM by HPLC analysis in presence of cysteine; assay type: physicochemical; conditions: buffer
[19] = Drug metabolism in phosphate buffered saline assessed as p-FBM metabolite formation at 5 uM by HPLC analysis in presence of coenzyme A; assay type: physicochemical; conditions: buffer
[20] = Stability of compound in phosphate buffered saline at 5 uM after 30 mins by HPLC analysis in presence of GSH; assay type: physicochemical; conditions: buffer, 0.5 h
[21] = Stability of compound in phosphate buffered saline at 5 uM after 30 mins by HPLC analysis in presence of cysteine; assay type: physicochemical; conditions: buffer, 0.5 h
[22] = Stability of compound in phosphate buffered saline at 5 uM after 30 mins by HPLC analysis in presence of N-acetyl cysteine; assay type: physicochemical; conditions: buffer, 0.5 h
[23] = Stability of compound in phosphate buffered saline at 5 uM after 30 mins by HPLC analysis in presence of coenzyme A; assay type: physicochemical; conditions: buffer, 0.5 h
[24] = Stability in Sprague-Dawley rat RBC at 5 uM incubated for 1 hr after 5 mM thiol residue blocking agent iodoacetamide challenge by HPLC analysis; assay type: ADME, cell-based; conditions: erythrocyte
[25] = Drug metabolism in Sprague-Dawley rat RBC assessed as p-FBM metabolite formation by HPLC analysis; assay type: ADME, cell-based; conditions: erythrocyte; how it was run: as §1
[26] = Drug level in Sprague-Dawley rat RBC treated with p-FBM by HPLC analysis; assay type: ADME, cell-based; conditions: erythrocyte; how it was run: as §2
Blood [27] = experiment: Drug metabolism in Sprague-Dawley rat whole blood assessed as BFBDS metabolite formation by HPLC analysis; assay type: ADME, tissue-based
Blood [28] = experiment: Drug metabolism in Sprague-Dawley rat whole blood assessed as p-FBM metabolite formation by HPLC analysis; assay type: ADME, tissue-based
Blood [29] = experiment: Drug metabolism in Sprague-Dawley rat whole blood assessed as p-FBA metabolite formation by HPLC analysis; assay type: ADME, tissue-based
Blood [30] = experiment: Drug metabolism in Sprague-Dawley rat whole blood assessed as p-FBA metabolite formation at 50 uM by UPLC-MS/MS analysis; assay type: ADME, tissue-based
How it was run: (§3)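 p-FBA in rat whole blood incubated with BFBTS, measured by UPLC-MS. 0.1% formic acid/acetonitrile gradient at 0.2 ml/min, column 25°C. Capillary 3.30 kV, cone 31 V, source 150°C, desolvation 350°C.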

[31] = Drug recovery in Sprague-Dawley rat whole blood at 64 uM after 2 hrs by HPLC analysis; assay type: ADME, tissue-based; conditions: read-out: Drug recovery
How it was run: (§4)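 Recovery test: BFBTS 64 μM incubated for 2 h with rat whole blood, plasma (3,000 g, 10 min) or PBS-washed RBCs. Liquid-liquid extraction, then HPLC; recovery compared across the three matrices.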

[32] = Drug recovery in Sprague-Dawley rat plasma at 64 uM after 2 hrs by HPLC analysis; assay type: ADME, cell-free; conditions: read-out: Drug recovery; how it was run: as §4
[33] = Drug recovery in Sprague-Dawley rat RBC at 64 uM after 2 hrs by HPLC analysis; assay type: ADME, cell-based; conditions: erythrocyte; how it was run: as §4
[34] = Drug metabolism in Sprague-Dawley rat RBC assessed as rapid p-FBM metabolite formation at 50 uM by HPLC analysis; assay type: ADME, cell-based; conditions: erythrocyte; how it was run: as §1
[35] = Drug metabolism in Sprague-Dawley rat RBC assessed as p-FBA metabolite formation at slow rate at 50 uM by HPLC analysis; assay type: ADME, cell-based; conditions: erythrocyte; how it was run: as §1
[36] = Half life in Sprague-Dawley rat diluted RBC at 25 uM by HPLC analysis; assay type: ADME, cell-based, Erythrocyte; conditions: diluted red blood cells (RBC)
How it was run: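 BFBTS incubated with diluted rat RBCs (10^8/ml) for 1.5, 3, 5, 10 and 15 min. After extraction, BFBTS measured by HPLC. Half-life from nonlinear regression of concentration-time data; n = 3, means with SD.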

[37] = Half life in Sprague-Dawley rat diluted RBC at 1 uM by HPLC analysis; assay type: ADME, cell-based, Erythrocyte; conditions: diluted red blood cells (RBC)
[38] = Drug metabolism in phosphate buffered saline assessed as BFBDS metabolite formation at 5 uM by HPLC analysis in presence of GSH; assay type: physicochemical; conditions: buffer
[39] = Drug metabolism in phosphate buffered saline assessed as BFBDS metabolite formation at 5 uM by HPLC analysis in presence of cysteine; assay type: physicochemical; conditions: buffer
[40] = Drug metabolism in phosphate buffered saline assessed as BFBDS metabolite formation at 5 uM by HPLC analysis in presence of N-acetyl cysteine; assay type: physicochemical; conditions: buffer
Blood [41] = experiment: Drug level in Sprague-Dawley rat whole blood treated with BFBTS at 50 uM by UPLC-MS/MS analysis; assay type: ADME, tissue-based; how it was run: as §3
[42] = Drug level in phosphate buffered saline treated with BFBTS at 5 uM at pH 7.4 after 30 mins by LC-MS analysis in presence of GSH; assay type: physicochemical; conditions: buffer, pH 7.4, 0.5 h
How it was run: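 BFBTS 5 μM incubated with GSH 0.5 mM in PBS pH 7.4 for 30 min. Two volumes of acetonitrile added, then HPLC and LC-MS to identify reaction products.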

SMILES: Fc1ccc(CS)cc1
Retention_time (Blood [1]): 24.66 min | Drug metabolism (Blood [2]): metabolite_detected | Drug metabolism (Blood [3]): metabolite_detected | Drug metabolism [4]: metabolite_detected | Drug metabolism [5]: metabolite_detected | Drug metabolism [6]: metabolite_detected | Drug metabolism [7]: metabolite_detected | Drug metabolism [8]: metabolite_detected | Drug metabolism [9]: metabolite_detected | Drug metabolism [10]: metabolite_not_detected | Drug metabolism [11]: metabolite_detected | Drug metabolism [12]: metabolite_detected | Drug metabolism [13]: metabolite_not_detected | Drug metabolism (Blood [14]): metabolite_detected

SMILES: Fc1ccc(CSSSCc2ccc(F)cc2)cc1
Drug metabolism (Blood [15]): metabolite_detected | Drug metabolism (Blood [16]): metabolite_detected | Drug metabolism [17]: metabolite_detected | Drug metabolism [18]: metabolite_detected | Drug metabolism [19]: metabolite_detected | Stability [20]: Unstable | Stability [21]: Unstable | Stability [22]: Unstable | Stability [23]: Unstable | Stability [24]: Stable | Drug metabolism [8]: metabolite_detected | Drug metabolism [25]: metabolite_detected | Drug metabolism [9]: metabolite_detected | Drug metabolism [12]: metabolite_not_detected | Drug metabolism [26]: metabolite_not_detected | Drug metabolism [13]: metabolite_not_detected | Drug metabolism (Blood [27]): metabolite_detected | Drug metabolism (Blood [28]): metabolite_detected | Drug metabolism (Blood [29]): metabolite_detected | Drug metabolism (Blood [30]): metabolite_detected | remaining at 2 h, 64 µM [31]: 2.54% | remaining at 2 h, 64 µM [32]: 13% | Drug recovery [33]: Not Active | Drug metabolism [34]: metabolite_detected | Drug metabolism [35]: metabolite_detected | half-life at 25 µM [36]: 24 s | half-life at 1 µM [37]: < 30 s | Drug metabolism [38]: metabolite_detected | Drug metabolism [39]: metabolite_detected | Drug metabolism [40]: metabolite_detected

SMILES: O=C(O)c1ccc(F)cc1
Retention_time (Blood [1]): 8.15 min | Drug metabolism (Blood [2]): metabolite_detected | Drug metabolism [8]: metabolite_not_detected | Drug metabolism [25]: metabolite_not_detected | Drug metabolism [10]: metabolite_not_detected | Drug metabolism [11]: metabolite_detected | Drug metabolism [12]: metabolite_detected | Drug metabolism [26]: metabolite_detected | Drug metabolism (Blood [14]): metabolite_detected | Drug metabolism (Blood [41]): metabolite_detected

Results, then the molecule that gave them:

Retention_time (Blood [1]): 38.89 min | Drug metabolism (Blood [2]): metabolite_detected | Drug metabolism (Blood [3]): metabolite_detected | Drug metabolism [4]: metabolite_detected | Drug metabolism [5]: metabolite_detected | Drug metabolism [6]: metabolite_detected | Drug metabolism [7]: metabolite_detected | Drug metabolism [25]: metabolite_detected | Drug metabolism [9]: metabolite_detected | Drug metabolism [10]: metabolite_not_detected | Drug metabolism [11]: metabolite_detected | Drug metabolism [26]: metabolite_detected | Drug metabolism [13]: metabolite_not_detected | Drug metabolism (Blood [14]): metabolite_detected
SMILES: Fc1ccc(CSSCc2ccc(F)cc2)cc1

Drug uptake [42]: metabolite_detected
SMILES: N[C@@H](CCC(=O)N[C@@H](CSSCc1ccc(F)cc1)C(=O)NCC(=O)O)C(=O)O
